FLuc inhib CS: Photinus pyralis luciferase inhibition counter-screen; P08659; ATPLite firefly luciferase biochemical luminescence, 10 min; inhibition, % at 10 µM; 1.5% of 200,000 active; AID 1006;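 active = inhibition above about 50% when tested at 10 µM, limit read from the data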
Platelet DG rel: modulates dense granule release in human platelets | human platelet-rich plasma, SFLLRN dense granule ATP release, luminescence | 0.22% of 300,000 active | AID 1663 | inhibition, %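 (compounds screened at 7.5 µM in platelet-rich plasma)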;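 active = mean replicate score, as percent of positive control, at or above 50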
C8 TRAIL sens: caspase-8 TRAIL sensitization | NB7+C8 cells + TRAIL, ATPlite viability luminescence | inhibition (viability loss, TRAIL sensitization), % at 10 µM | 1% of 360,000 active | AID 624354;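 active = compounds causing at least 50% loss of cell viability in the single-dose screen, relative to plate controls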
FLuc stim CS: affects firefly luciferase, flagging false hits in luciferase stimulation screens; P08659; ATPlite luciferase biochemical, luminescence, 10 min; 0 = ATP-free wells, 1 = DMSO control; activation factor at 10 µM; 200,000 tested, under 10 active; AID 1027;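 active = luciferase activation factor, scaled between plate controls, of at least 2 with compound at 10 µM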
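Assay system – cell-free luciferase reagent · Medium – PBS-based ATP solution · Dosing – test compounds dosed from 2 mM stocks in 100% DMSO · Timing – 10 min, room temperature · Technique – light output (luminescence) · Measure – luminescence gain marking luciferase activators · Controls – No-ATP low control, compound-free enzyme-plus-ATP high control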
PPC-1+TRAIL kill: PPC-1 cancer cell killing with TRAIL present | PPC-1 cells + TRAIL, ATPLite viability luminescence | 0.41% of 220,000 active | cell killing (% activity), % at 4 µM or 5 µM;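 active = cell killing above 50% in the first pass at 4 µM, then a duplicate retest at 5 µM averaging 50% or more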;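 note: plate controls were cells with TRAIL plus DMSO for no effect and medium-only wells lacking cells for full effect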
PPC1 cytotox: PPC-1 cell cytotoxicity | 50% of 1,200 active | PPC-1 viability, ATPlite luminescence, overnight | AID 1447 | shares compounds with PPC-1+TRAIL kill | cytotoxicity, % at 5 µM;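 active = reconfirmed compounds whose average cytotoxicity reaches 50% or more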;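 note: 0% = DMSO-treated cells and 100% = wells holding medium but no cells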
* = called active by the depositor. Shown are actives, neighbours in structure and some others; about 1.6% of the full set was active somewhere.

Screening CCOC(=O)N1CCN(C(=O)c2cc(-c3ccc(OCC)cc3)nc3ccccc23)CC1 returned FLuc inhib CS 92*, Platelet DG rel 4, C8 TRAIL sens 89*, FLuc stim CS 0.1, PPC-1+TRAIL kill 82* and PPC1 cytotox 83*.
For COc1cc2ccc(-c3ccc4ccccc4n3)cc2cc1OC the results were C8 TRAIL sens 0.
Screening COc1cccc(C(O)c2ncc(-c3cccc4ccccc34)[nH]2)c1 (stereo not drawn) returned C8 TRAIL sens -18.
For Cc1ccc(NC(=O)c2ccc(OC(=O)c3ccco3)cc2)cc1 the results were FLuc inhib CS -2, Platelet DG rel 1, C8 TRAIL sens 34, FLuc stim CS 1, PPC-1+TRAIL kill 30 and PPC1 cytotox 35.
Screening N=C1S/C(=C\c2ccc(-c3cccc(Cl)c3)o2)C(=O)N1c1nccs1 returned FLuc inhib CS -1, Platelet DG rel 4, C8 TRAIL sens 4, FLuc stim CS 1 and PPC-1+TRAIL kill 7.
Screening CC(=O)N(C)C1=C(N2CCOCC2)C(=O)c2ccccc2C1=O returned FLuc inhib CS 1, Platelet DG rel -6, C8 TRAIL sens 90*, FLuc stim CS 1, PPC-1+TRAIL kill 24 and PPC1 cytotox 27.
O=C1C=C(NCCN2CCOCC2)C(=O)c2cnccc21 was read as FLuc inhib CS 1, Platelet DG rel -1, FLuc stim CS 1, PPC-1+TRAIL kill 65* and PPC1 cytotox 67*.
`O=C(Nc1nc2ccccc2[nH]1)c1ccc(Br)o1` gave FLuc inhib CS 73*, Platelet DG rel 1, C8 TRAIL sens 44, FLuc stim CS 0.3, PPC-1+TRAIL kill 25 and PPC1 cytotox 24.
Screening O=C(CSc1ncccn1)N(Cc1cccnc1)C(CCc1ccccc1)c1nc2ccccc2[nH]1 (stereo not drawn) returned C8 TRAIL sens -7.
`S=c1[nH]ncn1/N=C/c1ccc(N2CCOCC2)cc1` gave FLuc inhib CS 87*, Platelet DG rel 3, C8 TRAIL sens 51*, FLuc stim CS 0.1, PPC-1+TRAIL kill 62* and PPC1 cytotox 64*.
For O=C(COc1ccc(Cl)cc1Cl)Nc1ccc(Cl)cn1 the results were FLuc inhib CS 86*, Platelet DG rel 7, C8 TRAIL sens 65*, FLuc stim CS 0.1, PPC-1+TRAIL kill 59* and PPC1 cytotox 59*.
`COc1cccc(NC(=O)CCC2CCN(C(=O)C(OC)c3ccccc3)CC2)c1` (stereo not drawn) gave C8 TRAIL sens 5.
`COC(=O)c1ccc2nc(-c3ccc4c(c3)OCO4)cn2c1` gave FLuc inhib CS 85*, Platelet DG rel 6, C8 TRAIL sens 70*, FLuc stim CS 0.1, PPC-1+TRAIL kill 63* and PPC1 cytotox 63*.
For COc1cccc(/C=N/NC(=O)C[n+]2ccccc2)c1O the results were FLuc inhib CS -6, Platelet DG rel 0, C8 TRAIL sens -8, FLuc stim CS 1.1 and PPC-1+TRAIL kill 0.
For O=C(NC(Sc1ccc(Cl)cc1)C(=O)O)c1ccccc1 (stereo not drawn) the results were C8 TRAIL sens -6.
`C/C(=N\Nc1cc(C)nc(-c2ccccc2O)n1)c1ccccc1O` gave Platelet DG rel 8, C8 TRAIL sens 29 and PPC-1+TRAIL kill 24.
`CCCCN(C)C(=O)c1cc2cc3ccc(OC)cc3nc2s1` gave FLuc inhib CS 85*, Platelet DG rel 1, C8 TRAIL sens 68*, FLuc stim CS 0.2, PPC-1+TRAIL kill 37 and PPC1 cytotox 36.
`O=c1[nH]cc(F)c(=O)n1C1OC(CO)C(O)C1O` (stereo not drawn) gave C8 TRAIL sens 11.
For Cc1ccc(CSc2nc3ccncc3[nH]2)cc1 the results were FLuc inhib CS 98*, Platelet DG rel 26, C8 TRAIL sens 93*, FLuc stim CS 0, PPC-1+TRAIL kill 97* and PPC1 cytotox 97*.
For NC(=O)c1ccccc1NC(=O)/C=C/c1ccc(Cl)cc1 the results were FLuc inhib CS 80*, Platelet DG rel -10, C8 TRAIL sens 68*, FLuc stim CS 0.2, PPC-1+TRAIL kill 56* and PPC1 cytotox 57*.
